Measured values published in ChEMBL document CHEMBL1134389, “Mapping and fitting the peripheral benzodiazepine receptor binding site by carboxamide derivatives. Comparison of different approaches to quantitative ligand-receptor interaction modeling” (J Med Chem, 2001).

Target: Translocator protein (Rattus norvegicus, UniProt P16257)
Test: Test in vitro, for potential ability to displace [3H]1 from PBR in rat brain cortex
Type: tissue-based
Summary of the method: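 Rat cortical membranes homogenized in ice-cold PBS (50 mM, pH 7.4) with 100 mM NaCl, spun at 1000g, then pellet washed three times at 50000g and resuspended in PBS. Assay stopped by GF/B filtration, counted by liquid scintillation. IC50 fitted from six displacer concentrations, triplicate.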

Sequence of Translocator protein (P16257 whole entry, looked up): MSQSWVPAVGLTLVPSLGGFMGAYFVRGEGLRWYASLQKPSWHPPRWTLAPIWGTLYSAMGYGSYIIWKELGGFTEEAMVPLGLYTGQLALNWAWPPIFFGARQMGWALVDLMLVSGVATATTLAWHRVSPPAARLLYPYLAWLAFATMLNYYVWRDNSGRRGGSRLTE

## Cc1nc2ccccc2c(-c2ccccc2)c1C(=O)N(C)c1ccccc1
  IC50: > 10000 nM

## CCCN(CCC)C(=O)c1ccccc1CN(CC)Cc1ccccc1
  IC50: 8870 nM

## Cc1ccc(CN2Cc3nc4ccccc4c(-c4ccccc4)c3C2=O)cc1
  IC50: 410 nM

## CCCN(CCC)C(=O)c1c(C)nc2ccccc2c1-c1ccccc1
  IC50: > 10000 nM

## CCN(CC)C(=O)c1cc(-c2ccccc2)c2ccccc2c1
  IC50: 5 nM

## CCN(Cc1ccccc1)Cc1ccccc1C(=O)N(CC)CC
  IC50: 8210 nM

## CCN(Cc1ccccc1)Cc1nc2ccccc2c(-c2ccccc2)c1C(=O)NCc1ccccc1
  IC50: 2900 nM

## CCOC(=O)c1c(N(CC)Cc2ccccc2)nc2ccccc2c1-c1ccccc1
  IC50: 540 nM

## CCN(Cc1ccccc1)Cc1nc2ccccc2c(-c2ccccc2)c1C(=O)N(CC)CC
  IC50: 373 nM

## CCN(Cc1ccccc1)Cc1cc(-c2ccccc2)c2ccccc2n1
  IC50: 3400 nM

## O=C1c2c(nc3ccccc3c2-c2ccccc2)CN1Cc1ccc(Cl)cc1
  IC50: 210 nM

## CCN(Cc1ccccc1)Cc1nc2ccccc2c(-c2ccccc2)c1C(=O)N(C)c1ccccc1
  IC50: 1320 nM

## CCN(CC)C(=O)c1c(C)nc2ccccc2c1-c1ccccc1
  IC50: > 10000 nM

## CCN(CC)C(=O)c1cc(-c2ccccc2)c2ccccc2n1
  IC50: 27 nM

## CCCN(CCC)C(=O)c1c(CN(CC)Cc2ccccc2)nc2ccccc2c1-c1ccccc1
  IC50: 456 nM

## CCCNC(=O)c1c(CN(CC)Cc2ccccc2)nc2ccccc2c1-c1ccccc1
  IC50: 872 nM

## CCOC(=O)c1c(CN(CC)Cc2ccccc2)nc2ccccc2c1-c1ccccc1
  IC50: 700 nM

## CCOC(=O)c1c(Cl)nc2ccccc2c1-c1ccccc1
  IC50: 3700 nM

## CCOC(=O)c1c(CN2CCc3ccccc3C2)nc2ccccc2c1-c1ccccc1
  IC50: 1190 nM

## CCN(Cc1ccccc1)Cc1nc2ccccc2c(-c2ccccc2)c1C(=O)N(C)C
  IC50: 229 nM

## CCN(Cc1ccccc1)Cc1ccccc1C(=O)N(C)c1ccccc1
  IC50: > 10000 nM

## CCN(Cc1ccccc1)Cc1ccccc1C(=O)N(C)C
  IC50: > 10000 nM

## CCN(Cc1ccccc1)Cc1nc2ccccc2c(-c2ccccc2)c1C(=O)N(C)c1ccc(Cl)cc1
  IC50: 2480 nM

## CCN(Cc1ccccc1)Cc1c(C(=O)N(CC)CC)nc2ccccc2c1-c1ccccc1
  IC50: 4.1 nM
